Here are results for one molecule from article PMC3026963 (The Biochemical journal, 2010).

One assay deals with CK2α catalytic subunit (Homo sapiens, UniProt P68400). As to the kind of experiment: In vitro phosphorylation assay of CK2α with peptide substrate RRRADDSDDDDD
Format: biochemical. In outline: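 Activity is expressed as % of no-peptide control, as the mean of at least three independent experiments. Full-length murine NBD1ΔF508 (389–673) tests were run at 350 μM ATP.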

For the next assay, the system named is CK2 holoenzyme. The assay can be described thus: CK2 holoenzyme activity towards protein and peptide substrates. Format: biochemical, human. The following applies: results not shown. In outline: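 Recombinant human CK2α and CK2β expressed in E. coli; holoenzyme formed by pre-incubating CK2α with 10-fold molar excess of CK2β. Radiolabel incorporation was measured; at least three independent experiments were averaged.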

CK2α catalytic subunit, sequence (P68400 whole entry): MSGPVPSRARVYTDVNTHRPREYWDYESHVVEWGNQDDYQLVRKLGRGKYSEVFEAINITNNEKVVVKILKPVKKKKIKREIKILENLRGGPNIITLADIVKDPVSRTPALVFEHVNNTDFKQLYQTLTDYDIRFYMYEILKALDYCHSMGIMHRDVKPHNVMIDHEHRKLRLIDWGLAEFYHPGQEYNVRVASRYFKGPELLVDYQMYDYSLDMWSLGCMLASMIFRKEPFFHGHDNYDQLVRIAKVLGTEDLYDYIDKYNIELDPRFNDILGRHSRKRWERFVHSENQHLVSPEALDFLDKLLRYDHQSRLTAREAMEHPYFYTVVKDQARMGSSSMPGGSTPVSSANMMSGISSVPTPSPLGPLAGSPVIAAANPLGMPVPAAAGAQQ

B1: NBD1ΔF508: purified ΔF508 mutated recombinant murine NBD1 (nucleotide-binding domain 1 of CFTR; sequence 389–673) (protein)
chain: TTGIIMENVTAFWEEGFGELLEKVQQSNGDRKHSSDENNVSFSHLCLVGNPVLKNINLNIEKGEMLAITGSTGSGKTSLLMLILGELEASEGIIKHSGRVSFCSQFSWIMPGTIKENIIGVSYDEYRYKSVVKACQLQQDITKFAEQDNTVLGEGGVTLSGGQRARISLARAVYKDADLYLLDSPFGYLDVFTEEQVFESCVCKLMANKTRILVTSKMEHLRKADKILILHQGSSYFYGTFSELQSLRPDFSSKLMGYDTFDQFTEERRSSILTETLRRFSVDD
Consider B1, for which, in the assay with CK2α catalytic subunit (50 μM NBD1ΔF508, 350 μM ATP), the “effect on inhibition of CK2α by the ΔF508 peptide” value is “abrogates the inhibitory efficacy of the ΔF508 peptide”. In the assay with CK2α catalytic subunit (concentration raised up to 20 μM, results not shown), the “inhibition of CK2α by the full-length protein” value is reported as “no significant inhibition”. The “effect on CK2 holoenzyme” value with CK2 holoenzyme is recorded as “no appreciable effect”.
